One block for each compound: values may come before it.
Key:
[1] = system: Human immunodeficiency virus 1; experiment: Antiviral activity against wild type HIV1 NL4-3 in human HeLaP4 cells assessed as beta-galactosidase activity after 48 hrs; type: functional, organism-based
Procedure, shortened: (§1)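 Cells plated at 5000/well, incubated 48 h, then medium replaced with compound (0.00128 to 4 µM). Infection 4 h later with cell-free NL4-3 virus equivalent to 100 ng p24. At 48 h postinfection cells lysed in PBS with 0.1% NP-40 and 5 mM MgCl2. β-Galactosidase read with chlorophenol red β-D-galactopyranoside. EC50 taken from dose-response curves.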

[2] = Selectivity index, ratio of CC50 for human HeLaP4 cells to EC50 for HIV1 NL4-3; type: toxicity, cell-based; conditions: read-out: Ratio CC50/EC50
Procedure, shortened: (§2)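 Viability by WST-1 absorbance at 570 nm relative to drug-free control. Divided by EC50 from the 48 h β-galactosidase infection assay with NL4-3 in the same cell type.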

[3] = molecular target: Human immunodeficiency virus type 1 reverse transcriptase (Human immunodeficiency virus 1) (UniProt Q72547); experiment: Inhibition of recombinant HIV1 reverse transcriptase assessed as residual activity at 10 uM by […] incorporation assay relative to control
Procedure, shortened: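 Recombinant HIV-1 RT, compound at 10 µM final (from DMSO). Incubated 10 min at 37 °C, then collected on DEAE filters and washed. Counted by phosphorimager; activity expressed relative to uninhibited RT.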

[4] = system: Human immunodeficiency virus 1; experiment: Antiviral activity against wild type HIV1 NL4-3 in human TZM-b1 cells assessed as beta-galactosidase activity after 48 hrs; type: functional, organism-based; conditions: Human immunodeficiency virus 1, NL4-3, TZM-b1, 48 h; procedure, shortened: as §1
[5] = Selectivity index, ratio of CC50 for human TZM-b1 cells to EC50 for HIV1 NL4-3; type: toxicity, cell-based; conditions: read-out: Ratio CC50/EC50; procedure, shortened: as §2
[6] = system: Human immunodeficiency virus 1; experiment: Antiviral activity against HIV1 NL4-3 with L100I mutant in human TZM-b1 cells assessed as beta-galactosidase activity after 48 hrs by single round replication assay; type: functional, organism-based; conditions: Human immunodeficiency virus 1, NL4-3, TZM-b1, 48 h
Procedure, shortened: (§3)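 TZM-bl cells (DMEM, 5% heat-inactivated FBS) plated at 5000 cells/well and grown 48 h. Medium replaced with compound at 0.00128–4 µM. After 4 h, cells infected with NL4-3-derived RT-mutant virus equal to 100 ng p24. Virus stocks came from HEK293 cells transfected with sequence-verified mutant clones. At 48 h, cells lysed in PBS/0.1% NP-40/5 mM MgCl2 and β-galactosidase read with CPRG. EC50 taken from dose-response curves.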

[7] = system: Human immunodeficiency virus 1; experiment: Antiviral activity against HIV1 NL4-3 with K103N/L100I double mutant in human TZM-b1 cells assessed as beta-galactosidase activity after 48 hrs by single round replication assay; type: functional, organism-based; conditions: Human immunodeficiency virus 1, NL4-3, TZM-b1, 48 h; procedure, shortened: as §3
[8] = system: Human immunodeficiency virus 1; experiment: Antiviral activity against HIV1 NL4-3 with K103N/Y181C double mutant in human TZM-b1 cells assessed as beta-galactosidase activity after 48 hrs by single round replication assay; conditions: Human immunodeficiency virus 1, NL4-3, TZM-b1, 48 h
[9] = system: Human immunodeficiency virus 1; experiment: Antiviral activity against HIV1 NL4-3 with L100I/V108I double mutant in human TZM-b1 cells assessed as beta-galactosidase activity after 48 hrs by single round replication assay; type: functional, organism-based; conditions: Human immunodeficiency virus 1, NL4-3, TZM-b1, 48 h; procedure, shortened: as §3
[10] = system: Human immunodeficiency virus 1; experiment: Antiviral activity against HIV1 NL4-3 with V108I mutant in human TZM-b1 cells assessed as beta-galactosidase activity after 48 hrs by single round replication assay; type: functional, organism-based; conditions: Human immunodeficiency virus 1, NL4-3, TZM-b1, 48 h; procedure, shortened: as §3
[11] = system: Human immunodeficiency virus 1; experiment: Antiviral activity against HIV1 NL4-3 with Y181C mutant in human TZM-b1 cells assessed as beta-galactosidase activity after 48 hrs by single round replication assay; type: functional, organism-based; conditions: Human immunodeficiency virus 1, NL4-3, TZM-b1, 48 h; procedure, shortened: as §3
[12] = system: Human immunodeficiency virus 1; experiment: Antiviral activity against HIV1 NL4-3 with K103N mutant in human TZM-b1 cells assessed as beta-galactosidase activity after 48 hrs by single round replication assay; type: functional, organism-based; conditions: Human immunodeficiency virus 1, NL4-3, TZM-b1, 48 h; procedure, shortened: as §3
[13] = system: Human immunodeficiency virus 1; experiment: Antiviral activity against HIV1 NL4-3 with K103N/V108I double mutant in human TZM-b1 cells assessed as beta-galactosidase activity after 48 hrs by single round replication assay; conditions: Human immunodeficiency virus 1, NL4-3, TZM-b1, 48 h
[14] = system: Human immunodeficiency virus 1; experiment: Antiviral activity against HIV1 NL4-3 in human TZM-b1 cells assessed as beta-galactosidase activity after 48 hrs by single round replication assay; conditions: Human immunodeficiency virus 1, NL4-3, TZM-b1, 48 h
[15] = system: Human immunodeficiency virus 1; experiment: Antiviral activity against HIV1 NL4-3 with L100I mutant in human MT4 cells assessed as inhibition of virus-induced cytopathicity after 5 days by multiple round replication assay; type: functional, organism-based; conditions: Human immunodeficiency virus 1, NL4-3, MT4, 120 h
Procedure, shortened: (§4)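 MT-4 human T-cells, cultured in RPMI 1640 with 10% heat-inactivated FBS at 37 °C, 5% CO2, infected with HIV-1 NL4-3-derived mutant strains, then exposed to a range of compound concentrations. After 5 days, viability of infected and mock-infected cells read by WST-1 tetrazolium cleavage.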

[16] = system: Human immunodeficiency virus 1; experiment: Antiviral activity against HIV1 NL4-3 with double K103N/L100I mutant in human MT4 cells assessed as inhibition of virus-induced cytopathicity after 5 days by multiple round replication assay; type: functional, organism-based; conditions: Human immunodeficiency virus 1, NL4-3, MT4, 120 h; procedure, shortened: as §4
[17] = system: Human immunodeficiency virus 1; experiment: Antiviral activity against HIV1 NL4-3 with Y181C mutant in human MT4 cells assessed as inhibition of virus-induced cytopathicity after 5 days by multiple round replication assay; type: functional, organism-based; conditions: Human immunodeficiency virus 1, NL4-3, MT4, 120 h; procedure, shortened: as §4
[18] = system: Human immunodeficiency virus 1; experiment: Antiviral activity against HIV1 NL4-3 with K103N mutant in human MT4 cells assessed as inhibition of virus-induced cytopathicity after 5 days by multiple round replication assay; type: functional, organism-based; conditions: Human immunodeficiency virus 1, NL4-3, MT4, 120 h; procedure, shortened: as §4
[19] = Human immunodeficiency virus 1, NL4-3, HeLaP4, 48 h

EC50 [4]: 116 nM
SMILES: CCOC(=O)c1c(S[C@@H]2C[C@H](C)C[C@H](C)C2)c(CC)c(C)[nH]c1=O
selectivity ratio [5]: 862

EC50 [1, 19]: 1200 nM
SMILES: CCc1c(C)[nH]c(=O)c(N)c1O[C@@H]1C[C@H](C)C[C@H](C)C1
selectivity ratio [2]: 83

EC50 ([1]; helap4): 43 nM
SMILES: CCOC(=O)c1c(OC2CC(C)CC(C)C2)c(CC)c(C)[nH]c1=O (stereo in doubt; 10)

EC50 [1, 19]: 85 nM
SMILES: CCOC(=O)c1c(OC2CC(C)CC(C)C2)c(CC)c(C)[nH]c1=O (stereo in doubt; 10B)

EC50 [4]: 275 nM
SMILES: CCc1c(OC2CC(C)CC(C)C2)cc(=O)[nH]c1C (configuration not stated)
selectivity ratio [5]: 200

EC50 [4]: 121 nM
SMILES: CCc1c(C)[nH]c(=O)c(CO)c1O[C@@H]1C[C@H](C)C[C@H](C)C1
selectivity ratio [5]: > 826

EC50 [4]: < 1 nM
SMILES: CCc1c(C)[nH]c(=O)c(C(C)(C)O)c1O[C@@H]1C[C@H](C)C[C@H](C)C1
selectivity ratio [5]: > 100000

EC50 [1, 19]: 236 nM
SMILES: CCOC(=O)c1c(O[C@H]2C[C@H](C)C[C@H](C)C2)c(CC)c(C)[nH]c1=O

EC50 [1, 19]: 520 nM
SMILES: CCOC(=O)c1c(OC2CCCC(C)C2)c(CC)c(C)[nH]c1=O (configuration not stated)
selectivity ratio [2]: 192

The remaining lines, values behind:

SMILES: CCc1c(C)[nH]c(=O)c(C(=O)O)c1OC1CCCCC1
EC50 [1, 19]: > 10000 nM

SMILES: CCOC(=O)c1c(OC2CCCCC2Cl)c(CC)c(C)[nH]c1=O (configuration not stated)
selectivity ratio [2]: < 33
EC50 [1, 19]: > 3000 nM

SMILES: CCOC(=O)c1c(OC2CCCC2)c(CC)c(C)[nH]c1=O
Activity [3]: 58.6%
EC50 [4]: 740 nM
selectivity ratio [5]: > 135

SMILES: CCc1c(C)[nH]c(=O)c(C)c1O[C@@H]1C[C@H](C)C[C@H](C)C1
EC50 [6]: 203 nM
EC50 [7]: 1400 nM
EC50 [8]: 1200 nM
EC50 [9]: 833 nM
EC50 [10]: 121 nM
EC50 [4]: 2 nM
EC50 [11]: 893 nM
selectivity ratio [5]: 40000
EC50 [12]: 142 nM
EC50 [13]: 5100 nM
EC50 [14]: > 10000 nM

SMILES: CCOC(=O)c1c(OC2CCC(CC)CC2)c(CC)c(C)[nH]c1=O (configuration not stated)
selectivity ratio [2]: < 14
EC50 [1, 19]: > 4000 nM

SMILES: CCc1c(C)[nH]c(=O)c(CN=[N+]=[N-])c1O[C@@H]1C[C@H](C)C[C@H](C)C1
EC50 [6]: 34 nM
EC50 [7]: 828 nM
EC50 [8]: 689 nM
EC50 [9]: 107 nM
EC50 [10]: 11 nM
EC50 [4]: < 1 nM
EC50 [11]: 206 nM
selectivity ratio [5]: > 54000
EC50 [12]: 74 nM
EC50 [13]: 4400 nM
EC50 [14]: > 10000 nM

SMILES: CCc1c(C)[nH]c(=O)c(Br)c1O[C@@H]1C[C@H](C)C[C@H](C)C1
EC50 [7]: 68 nM
EC50 [8]: 523 nM
EC50 [9]: 38 nM
EC50 [10]: 1 nM
EC50 [4]: < 1 nM
EC50 [11]: 138 nM
selectivity ratio [5]: > 28000
EC50 [12]: 9 nM
EC50 [13]: 780 nM
EC50 [14]: 6300 nM

SMILES: Cc1ccnc2c1NC(=O)c1cccnc1N2C1CC1 [NEVIRAPINE]
EC50 [6]: 252 nM
EC50 [7]: > 10000 nM
EC50 [9]: > 10000 nM
EC50 [10]: 792 nM
EC50 [4]: 39 nM
EC50 [11]: > 10000 nM
EC50 [12]: 3300 nM
EC50 [13]: > 10000 nM
EC50 [14]: > 10000 nM

SMILES: CCc1c(C)[nH]c(=O)c(N(C)C)c1O[C@@H]1C[C@H](C)C[C@H](C)C1
EC50 [6]: 28 nM
EC50 [7]: 2900 nM
EC50 [8]: 245 nM
EC50 [9]: 1600 nM
EC50 [10]: 6 nM
EC50 [4]: < 1 nM
EC50 [11]: 177 nM
selectivity ratio [5]: > 66000
EC50 [12]: 14 nM
EC50 [13]: > 10000 nM
EC50 [14]: > 10000 nM

SMILES: CCOC(=O)c1c(OC2CCCCCC2)c(CC)c(C)[nH]c1=O
Activity [3]: 34.6%
EC50 [4]: 390 nM
selectivity ratio [5]: 205

SMILES: CCOC(=O)c1c(OC2C(C)CCCC2C)c(CC)c(C)[nH]c1=O (configuration not stated)
selectivity ratio [2]: 78
EC50 [1, 19]: 955 nM

SMILES: CCc1c(C)[nH]c(=O)c([N+](=O)[O-])c1O[C@@H]1C[C@H](C)C[C@H](C)C1
EC50 [6]: 9 nM
EC50 [7]: > 10000 nM
EC50 [9]: 8300 nM
EC50 [10]: 2 nM
EC50 [4]: < 1 nM
EC50 [11]: 279 nM
selectivity ratio [5]: > 37000
EC50 [12]: 177 nM
EC50 [13]: > 10000 nM
EC50 [14]: > 10000 nM

SMILES: CCOC(=O)c1c(OC2CCCCCCC2)c(CC)c(C)[nH]c1=O
Activity [3]: 24%
EC50 [4]: 700 nM
selectivity ratio [5]: 83

SMILES: CCOC(=O)c1c(OC2CC(C)(C)CC(C)(C)C2)c(CC)c(C)[nH]c1=O
selectivity ratio [2]: 112
EC50 [1, 19]: 258 nM

SMILES: O=C1Nc2ccc(Cl)cc2[C@@](C#CC2CC2)(C(F)(F)F)O1 [EFAVIRENZ]
EC50 [15]: 167 nM
EC50 [6]: 17 nM
EC50 [7]: 3700 nM
EC50 [8]: 525 nM
EC50 [16]: > 10000 nM
EC50 [9]: 14 nM
EC50 [4]: < 1 nM
EC50 [17]: 4 nM
EC50 [18]: 320 nM
EC50 [12]: 31 nM
EC50 [13]: 34 nM
EC50 [14]: 235 nM

SMILES: CCOC(=O)c1c(OC2CCCC(C)C2C)c(CC)c(C)[nH]c1=O (configuration not stated)
selectivity ratio [2]: 2620
EC50 [1, 19]: 13 nM

SMILES: CCOC(=O)c1c(OC2CCCCC2)c(CC)c(C)[nH]c1=O
Activity [3]: 44.7%
EC50 [4]: 230 nM
selectivity ratio [5]: > 435

From ChEMBL document CHEMBL1136985, “New pyridinone derivatives as potent HIV-1 nonnucleoside reverse transcriptase inhibitors” (J Med Chem, 2009)
